Source: PubChem BioAssay
Sampled rows, rich in hits. Any-hit rate of the full collection: about 1.7%.
ZTA DNA inh = blocks Epstein-Barr virus ZTA, an EBNA-1 counter-screen; P03206; ZTA-DNA binding, fluorescence polarization; inhibition, % at 11 µM; 0.15% of 320,000 active; AID 2234; in the data active means inhibition above about 33%
Target sequence (P03206 whole entry, looked up): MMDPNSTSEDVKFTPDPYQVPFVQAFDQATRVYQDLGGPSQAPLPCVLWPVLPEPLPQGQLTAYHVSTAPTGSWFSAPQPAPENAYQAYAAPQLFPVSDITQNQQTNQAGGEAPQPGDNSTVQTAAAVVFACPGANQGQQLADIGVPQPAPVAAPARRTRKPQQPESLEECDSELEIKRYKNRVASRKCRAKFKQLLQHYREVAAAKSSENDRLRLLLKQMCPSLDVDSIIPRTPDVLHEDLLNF
EBNA-1 inh = blocks EBNA-1 binding to DNA | AID 1950 | EBNA-1 DNA binding, fluorescence polarization | 0.34% of 300,000 active | inhibition, % at 14.8 µM; in the data active means inhibition above about 28%
core dimer inh = HCV core protein dimerization inhibition. TR-FRET GST/Flag-core106 dimerization, 1536-well. 0.33% of 300,000 active. inhibition, % at 5 µM;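 active means inhibition above the mean of all tested compounds plus 3 SD, set per screening campaign, cut at about 45% in these data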
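assay system = GST-tagged and Flag-tagged HCV core protein residues 1-106 | controls = unlabelled core106 and no-GST-core106 wells | incubation = compound-protein-antibody incubation 4 h at 22.5 °C | probe or stimulus = Eu donor and XL665 acceptor anti-tag antibodies | read-out = % inhibition based on acceptor/donor emission ratio | signal = TR-FRET 671 and 617 nm emission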
PP1 inh = counter-screen for PP5 inhibitors: inhibitors of human PP1-alpha | AID 2235 | purified PP1alpha, OMFP fluorescence | P62136 | 0.9% of 320,000 active | inhibition, % at 6.7 µM;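 active means inhibition above the mean inhibition of all tested compounds plus 3 SD, computed separately for each screening campaign, cut at about 15% in these data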
Target sequence (P62136 whole entry, looked up): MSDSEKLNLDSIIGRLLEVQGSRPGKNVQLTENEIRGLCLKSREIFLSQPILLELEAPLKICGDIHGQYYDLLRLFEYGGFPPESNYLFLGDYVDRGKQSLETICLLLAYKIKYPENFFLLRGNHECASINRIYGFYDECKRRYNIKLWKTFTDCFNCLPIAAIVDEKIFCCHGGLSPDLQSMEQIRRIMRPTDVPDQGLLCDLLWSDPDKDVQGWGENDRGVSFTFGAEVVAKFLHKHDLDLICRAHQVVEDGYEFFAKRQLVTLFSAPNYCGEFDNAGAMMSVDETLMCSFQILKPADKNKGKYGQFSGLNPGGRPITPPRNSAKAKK
PP5 primary = inhibitors of human protein phosphatase 5 (PP5) | P53041 | purified PP5c, OMFP substrate fluorescence | inhibition, % at 6.7 µM | 0.18% of 320,000 active | AID 1987;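 active means inhibition above the campaign's mean inhibition across all tested compounds plus 3 SD, cut at about 9.5% in these data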;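 further: 0% = DMSO only and 100% = 100 µM cantharidin control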
PP1 confirm = confirmation of human PP1 phosphatase inhibitors. 52% of 1,900 active. purified PP1alpha, OMFP substrate fluorescence. inhibition, % at 6.7 µM. shares compounds with PP1 inh. AID 2358;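 active means mean PP1 inhibition above a set limit taken from the earlier primary screen, cut at about 15% in these data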
PP5 inh counter = PP5 phosphatase inhibition, counter-screen for PP1 inhibitors | shares compounds with PP1 inh | purified PP5c, OMFP fluorescence | inhibition, % at 6.7 µM | 4% of 1,900 active;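 active means mean PP5 inhibition over triplicate wells above about 9.5% taken from the earlier PP1 screen, limit read from the data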
The depositor's hits bear a star; / = no result given.

SMILES	ZTA DNA inh	EBNA-1 inh	core dimer inh	PP1 inh	PP5 primary	PP1 confirm	PP5 inh counter
O=c1c(Cl)c(N/N=C/c2ccc(Br)cc2)cnn1-c1ccccc1	11.9	-2.9	10.2	24.1*	3.9	21.9*	-2.6
Cc1ccc(S(=O)(=O)Nc2ccc(C(=O)Nc3ccncc3)cc2)cc1	-6.5	-3.0	3.4	-0.5	2.0	/	/
Cc1ccc(C2CC(c3cccs3)=NN2C(=O)CSc2nc(=O)n3ccc(C)cc3n2)cc1 (stereo not given)	-21.6	5.7	60.6*	22.4*	-1.9	15.8*	2.0
CC(=O)N1CCC(C(=O)NCCOc2ccc(C)cc2)CC1	-13.5	5.9	-21.9	-4.0	3.8	/	/
C#CCn1c(=NC(=O)c2cc(Cl)sc2Cl)sc2cc(S(N)(=O)=O)ccc21	2.0	21.7	-70.6	19.1*	1.9	25.4*	-0.9
CCCOc1ccc(C2C3=C(Nc4nc(N)[nH]c(=O)c42)c2ccccc2C3=O)cc1 (stereo not given)	-20.1	-8.8	-2.3	18.9*	-0.6	16.5*	3.1
CC(C)(C)c1ccc(S(=O)(=O)N2CCN(C(=O)C3CCC3)CC2)cc1	0.5	-0.2	2.0	-3.4	-0.7	/	/
COc1ccc(C(=O)Nc2ccc(N3CCCC3)cc2)cc1	-13.3	-7.3	10.9	28.6*	4.7	-7.1	-5.0
CCCCC(=O)NC(c1ccc(Cl)cc1)c1ccc2cccnc2c1O (stereo not given)	10.7	-1.7	1.3	32.5*	4.0	21.2*	-5.2
Cc1ccc(S(=O)(=O)Nc2ccc(C(N)=O)cc2)cc1[N+](=O)[O-]	1.7	4.8	1.8	-1.5	-1.7	/	/
COc1cc([N+](=O)[O-])cc(/C=N/NC(=O)CSc2ccccn2)c1O	-4.6	-1.5	-4.7	20.9*	-0.2	23.8*	-5.9
COc1ccccc1-n1c(SCC(=O)Nc2ccc(C)cc2)nc(O)cc1=O	15.9	3.2	9.6	12.1	-0.6	/	/
CCn1c(COc2ccc(=O)n(-c3ccccc3)n2)n[nH]c1=S	11.3	8.0	5.9	-1.3	0.1	/	/
O=C(/C=C/c1ccc(OCCCF)cc1)Nc1ccnc(-c2cccnc2)n1	1.3	24.4	6.7	22.0*	-1.5	22.3*	-4.4
Nc1cc(=O)[nH]c(SCC(=O)N2N=C(c3ccc(Cl)cc3)CC2c2ccco2)n1 (stereo not given)	-11.0	-3.2	48.6*	20.5*	3.5	10.4	-3.6
Cc1cccc(N(C)S(=O)(=O)c2c[nH]c3ccc([N+](=O)[O-])cc23)c1	-1.5	0.0	3.5	0.1	8.9	/	/
Cc1ccc(NC(=O)CSc2nc(O)cc(=O)n2-c2ccc(C)cc2)cc1	-16.2	-4.2	10.3	24.9*	0.5	0.9	-0.6
COc1ccc(CCNc2nc(-c3ccccn3)cs2)cc1OC	-5.1	8.2	-2.6	46.8*	3.2	41.2*	-5.0
Cc1sc2nc(CN3CCCC3)nc(N3CCN(S(=O)(=O)c4cccc(F)c4)CC3)c2c1C	-1.9	/	/	18.6*	2.5	3.0	-1.7
Cc1ccccc1Nc1nnc(SCC(=O)NC(=O)NCc2ccco2)s1	8.5	10.3	22.3	26.5*	0.8	6.6	-3.1
Cc1nc(-c2ccc(NC(=O)c3ccccc3Br)cc2)cs1	0.9	2.7	-1.9	-1.1	1.6	/	/
O=c1c(-c2ccc(Cl)cc2)coc2c(CN3CCCCC3)c(O)ccc12	3.0	-0.3	1.8	-3.5	0.2	/	/
CCn1ccnc1CNC(=O)c1ccc2oc(C(C)C)nc2c1	0.6	-1.7	-5.8	-0.4	0.8	/	/
Nc1nc(-c2ccccn2)nc(N)c1Cc1ccccc1F	-4.4	4.3	1.6	14.0	4.3	/	/
CCNC(=O)CSC1=N/C(=C\c2ccc(O)c(OCC)c2)C(=O)N1c1ccc(OC(F)F)cc1	11.9	-7.6	16.4	17.7*	2.1	19.4*	-6.4
SMILES	ZTA DNA inh	EBNA-1 inh	core dimer inh	PP1 inh	PP5 primary	PP1 confirm	PP5 inh counter
CCCCN(CCCC)S(=O)(=O)c1ccc(C(=O)Nc2nnc(COC)o2)cc1	-4.0	6.8	3.0	23.4*	0.4	15.8*	-2.3
COc1ccc(/C=C2/SC(=O)N(CCC(=O)Nc3ccc(S(=O)(=O)Nc4nccs4)cc3)C2=O)cc1	20.1	-4.6	27.0	5.7	4.0	/	/
COc1cccc(C(=O)OCC(=O)NCCCc2ccccc2)c1	4.2	5.8	9.5	-1.7	-2.1	/	/
O=C(O)CSCC(=O)N(Cc1ccccc1)c1nc(-c2ccccc2)c(-c2ccccc2)s1	-0.9	-17.4	19.4	26.3*	6.4	18.6*	-0.7
Cc1ccc(NC(=O)C2CCCN2S(=O)(=O)c2ccc3c(c2)n(C)c(=O)c(=O)n3C)cc1C (stereo not given)	16.8	5.6	6.4	-1.4	3.1	/	/
Cn1cccc1C(=O)Nc1nc(-c2ccccn2)cs1	4.4	3.5	1.6	32.5*	5.5	41.4*	1.4
O=C(CCCN1C(=O)/C(=C/c2ccccc2Cl)SC1=S)Nc1ccccn1	2.9	-1.5	11.6	5.7	-1.6	/	/
O=C(Nc1nc(-c2ccccn2)cs1)c1ncc(Cl)c(Cl)c1Cl	-9.7	1.5	27.9	36.7*	2.5	40.8*	0.7
O=C(Nc1ccc(Br)cc1)N1CCCCC1	12.3	3.1	0.0	-4.8	-0.6	/	/
Cc1cc(/C=C2\SC(=Nc3ccccc3)NC2=O)c(C)n1-c1ccc(S(N)(=O)=O)cc1	-9.7	-9.1	63.3*	18.2*	3.9	7.1	0.1
COc1ccc(N2CCN(C(=O)CSc3ncnc4scc(-c5ccc(C)cc5)c34)CC2)cc1	-15.2	8.8	10.3	25.9*	2.6	18.9*	0.9
Cc1cc(OCC(=O)OCC(=O)N2CCc3ccccc3C2)ccc1Cl	-13.1	/	/	4.4	6.0	/	/
COc1ccc(/C=N/NC(=O)c2nc(-c3ccccc3)cc(-c3ccccc3)n2)cc1OC	-4.7	2.3	8.9	-0.7	1.9	/	/
Cc1c(CCOC(=O)CC23CC4CC(CC(C4)C2)C3)sc[n+]1CC(=O)c1ccccc1	0.2	-15.9	-4.7	25.7*	-1.7	-5.5	-1.2
COc1cc(C(=O)Nc2cc(-c3ccccc3)[nH]n2)cc(OC)c1OC	9.8	2.3	0.8	19.8*	2.3	17.4*	-3.3
CCCCN(C)S(=O)(=O)c1ccc(C(=O)Nc2nnc(CSC)o2)cc1	5.5	-1.6	0.0	23.7*	0.7	23.0*	-1.7
COc1ccc(NCc2nnc(SCC(=O)Nc3nc(-c4ccccc4)cs3)n2-c2ccccc2)cc1	4.4	-6.9	19.4	31.8*	1.8	26.5*	-3.9
